Test results from ChEMBL document CHEMBL4014276, “Diphenylurea derivatives for combating methicillin- and vancomycin-resistant Staphylococcus aureus” (Eur J Med Chem, 2017).
Converted amounts (≈) assume the structure as drawn. The source made the active and inactive calls. The rule behind the calls is not given here.

What was measured:
[1] = system: Staphylococcus aureus; assay: Antibacterial activity against methicillin-resistant Staphylococcus aureus USA400 infected in Caenorhabditis elegans AU37 harboring (sek-1(km4);glp-4(bn2)I) mutant assessed as reduction in colony forming units at 10 ug/ml after 20 hrs by microscopic method relative to control; format: functional; parameters: scale not given: the % may be the effect or the level left
Outline: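 C. elegans AU37 L4/adult worms infected on MRSA USA400 lawn 6 h, washed in M9; 15-25 worms per well treated with 10 µg/mL in triplicate for 20 h, PBS negative control; worms lysed with silicon carbide, plated on TSA with 5 µg/mL nalidixic acid, 37 °C 18 h; CFU per worm, Student's t-test with Holm-Sidak correction.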

[2] = system: Staphylococcus aureus; assay: Bactericidal activity against methicillin-resistant Staphylococcus aureus USA400 assessed as time required to reduce log10CFU of bacterial load at 4 times MIC by time kill assay; format: functional
[3] = system: Staphylococcus aureus; assay: Antibacterial activity against vancomycin-resistant Staphylococcus aureus VRSA10 after 20 hrs by broth microdilution method; format: functional; settings: VRSA10, 20 h
Outline: (§1)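 CLSI broth microdilution in cation-adjusted Mueller Hinton broth; compounds serially diluted, triplicate samples; 37 °C, 20 h. MIC read visually as lowest concentration with no visible growth; mean of triplicate determinations reported.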

[4] = system: Staphylococcus aureus; assay: Bactericidal activity against Staphylococcus aureus RN4220 NRS107 clinical isolate after 18 hrs by broth microdilution method; format: functional; settings: RN4220 NRS107, 18 h
Outline: (§2)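 From MIC wells without visible growth, 5 uL spotted onto Tryptic soy agar, incubated 37 °C for at least 18 h; MBC taken as lowest concentration giving 99.9% growth inhibition.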

[5] = system: Staphylococcus aureus; assay: Bactericidal activity against methicillin-resistant Staphylococcus aureus USA400 NRS123 clinical isolate assessed as disruption of bacterial membrane by measuring leakage of 280 nM absorbing material at 5 times MIC after 30 mins by spectrophotometric method; format: functional
[6] = system: Staphylococcus aureus; assay: Bactericidal activity against methicillin-resistant Staphylococcus aureus USA300 NRS384 clinical isolate after 18 hrs by broth microdilution method; format: functional; settings: USA300 NRS384, 18 h; outline: as §2
[7] = system: Staphylococcus aureus; assay: Bactericidal activity against methicillin-resistant Staphylococcus aureus USA100 NRS382 clinical isolate after 18 hrs by broth microdilution method; format: functional; settings: USA100 NRS382, 18 h; outline: as §2
[8] = system: Staphylococcus aureus; assay: Antibacterial activity against vancomycin-resistant Staphylococcus aureus VRSA4 after 20 hrs by broth microdilution method; format: functional; settings: VRSA4, 20 h; outline: as §1
[9] = system: Staphylococcus aureus; assay: Bactericidal activity against methicillin-resistant Staphylococcus aureus USA400 infected in mouse J774 cells assessed as reduction in colony forming units at 16 ug/ml after 24 hrs by time kill assay relative to control; format: functional
Outline: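 J774 murine macrophages in DMEM/10% FBS infected with MRSA USA400 at MOI ~100:1 for 1 h, extracellular bacteria killed with gentamicin 50 µg/mL; treated at 16 µg/mL in triplicate; after 4, 8 or 24 h cells washed, lysed with 0.1% Triton X-100, plated for CFU; percent reduction versus untreated, t-test.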

[10] = system: Staphylococcus aureus; assay: Bactericidal activity against methicillin-resistant Staphylococcus aureus USA400 NRS123 clinical isolate assessed as disruption of bacterial membrane by measuring leakage of 260 nM absorbing material at 5 times MIC after 30 mins by spectrophotometric method; format: functional
[11] = system: Staphylococcus aureus; assay: Bactericidal activity against vancomycin-resistant Staphylococcus aureus VRSA4 after 18 hrs by broth microdilution method; format: functional; settings: VRSA4, 18 h; outline: as §2
[12] = system: Staphylococcus aureus; assay: Antibacterial activity against methicillin-resistant Staphylococcus aureus USA100 NRS382 clinical isolate after 20 hrs by broth microdilution method; format: functional; settings: USA100 NRS382, 20 h; outline: as §1
[13] = system: Staphylococcus aureus; assay: Bactericidal activity against methicillin-resistant Staphylococcus aureus USA200 NRS383 clinical isolate after 18 hrs by broth microdilution method; format: functional; settings: USA200 NRS383, 18 h; outline: as §2
[14] = system: Staphylococcus aureus; assay: Bactericidal activity against vancomycin-resistant Staphylococcus aureus VRSA10 after 18 hrs by broth microdilution method; format: functional; settings: VRSA10, 18 h; outline: as §2
[15] = system: Staphylococcus aureus; assay: Bactericidal activity against methicillin-resistant Staphylococcus aureus USA400 NRS123 clinical isolate after 18 hrs by broth microdilution method; format: functional; settings: USA400 NRS123, 18 h; outline: as §2
[16] = Intrinsic clearance in human liver microsomes in absence of NADPH by LC-MS/MS method; format: ADME, microsome; settings: read-out: CLH
[17] = Intrinsic clearance in human liver microsomes in presence of NADPH by LC-MS/MS method; format: ADME, microsome; settings: read-out: CLH
[18] = Half life in human liver microsomes in presence of NADPH by LC-MS/MS method; format: ADME, microsome
[19] = Half life in human liver microsomes in absence of NADPH by LC-MS/MS method; format: ADME, microsome
[20] = Apparent permeability across basolateral to apical side in human Caco2 cells at 10 uM after 2 hrs by LC-MS/MS method; format: ADME, cell-based; settings: Caco-2
[21] = Apparent permeability across apical to basolateral side in human Caco2 cells at 10 uM after 2 hrs by LC-MS/MS method; format: ADME, cell-based; settings: Caco-2
[22] = system: Staphylococcus aureus; assay: Antibacterial activity against methicillin-resistant Staphylococcus aureus USA200 NRS383 clinical isolate after 20 hrs by broth microdilution method; format: functional; settings: USA200 NRS383, 20 h; outline: as §1
[23] = system: Staphylococcus aureus; assay: Antibacterial activity against Staphylococcus aureus RN4220 NRS107 clinical isolate after 20 hrs by broth microdilution method; format: functional; settings: RN4220 NRS107, 20 h; outline: as §1
[24] = system: Staphylococcus aureus; assay: Antibacterial activity against methicillin-resistant Staphylococcus aureus USA200 NRS383 clinical isolate preincubated followed by bacterial subculturing for 2 weeks; format: functional
[25] = system: Staphylococcus aureus; assay: Antibacterial activity against methicillin-resistant Staphylococcus aureus USA100 NRS382 clinical isolate preincubated followed by bacterial subculturing for 2 weeks; format: functional
[26] = system: Staphylococcus aureus; assay: Antibacterial activity against methicillin-resistant Staphylococcus aureus USA400 NRS123 clinical isolate preincubated followed by bacterial subculturing for 2 weeks; format: functional
[27] = system: HaCaT; assay: Cytotoxicity against human HaCaT cells up to 64 ug/ml after 2 hrs by MTS assay; format: cell-based
Outline: (§3)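 Keratinocytes grown in DMEM with 10% FBS at 37 °C, 5% CO2; exposed in triplicate to 8, 16, 32 and 64 µg/mL for 2 h. DMSO-matched controls. MTS added for 4 h, absorbance at 490 nm. Viability expressed as % of DMSO-treated cells (mean of triplicate ± SD); one-way ANOVA with Dunnett's test, P < 0.05.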

[28] = system: Staphylococcus aureus; assay: Antibacterial activity against methicillin-resistant Staphylococcus aureus USA300 NRS384 clinical isolate after 20 hrs by broth microdilution method; format: functional; settings: USA300 NRS384, 20 h; outline: as §1
[29] = system: Staphylococcus aureus; assay: Antibacterial activity against methicillin-resistant Staphylococcus aureus USA400 NRS123 clinical isolate after 20 hrs by broth microdilution method; format: functional; settings: USA400 NRS123, 20 h; outline: as §1
[30] = system: Staphylococcus aureus; assay: Antibacterial activity against methicillin-resistant Staphylococcus aureus USA300 NRS384 clinical isolate preincubated followed by bacterial subculturing for 2 weeks; format: functional
[31] = system: HaCaT; assay: Cytotoxicity against human HaCaT cells up to 32 ug/ml after 2 hrs by MTS assay; format: cell-based; outline: as §3
[32] = system: J774; assay: Cytotoxicity against mouse J774 cells at 8 ug/ml after 24 hrs by MTS assay; format: cell-based; settings: j774, 24 h
Outline: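 Murine macrophages cultured in DMEM plus 10% FBS, 37 °C, 5% CO2; compounds at 8, 16, 32, 64 µg/mL in triplicate for 24 h against DMSO-matched controls. MTS reagent 4 h, read at OD490. Viability as % of DMSO control (triplicate mean ± SD); one-way ANOVA, Dunnett's post hoc, P < 0.05.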

Row | SMILES | Time [2] | MIC [3] [µg/mL] | MBC [4] [µg/mL] | Activity [5] | MBC [6] [µg/mL] | MBC [7] [µg/mL] | MIC [8] [µg/mL] | Activity [10] | MBC [11] [µg/mL] | MIC [12] [µg/mL] | MBC [13] [µg/mL] | MBC [14] [µg/mL] | MBC [15] [µg/mL] | microsomal CLint [16] [µL/min/mg] | microsomal CLint [17] [µL/min/mg] | MIC [22] [µg/mL] | MIC [23] [µg/mL] | Activity [24] | Activity [25] | Activity [26] | also measured
1 | CN[C@H](CC(C)C)C(=O)N[C@H]1C(=O)N[C@@H](CC(N)=O)C(=O)N[C@H]2C(=O)N[C@H]3C(=O)N[C@H](C(=O)N[C@H](C(=O)O)c4cc(O)cc(O)c4-c4cc3ccc4O)[C@H](O)c3ccc(c(Cl)c3)Oc3cc2cc(c3O[C@@H]2O[C@H](CO)[C@@H](O)[C@H](O)[C@H]2O[C@H]2C[C@](C)(N)[C@H](O)[C@H](C)O2)Oc2ccc(cc2Cl)[C@H]1O [VANCOMYCIN] | 24 h | > 128 | 1 (≈ 0.69 µM) | inactive | 1 (≈ 0.69 µM) | < 1 | > 128 | inactive | > 128 | < 1 | 0.5 (≈ 0.345 µM) | > 128 | 0.5 (≈ 0.345 µM) | – | – | – | – | – | – | – | Activity [1]: 25%; Activity [9]: inactive
2 | Cc1ncc2n1-c1ccc(Cl)cc1C(c1ccccc1F)=NC2 [MIDAZOLAM] | – | – | – | – | – | – | – | – | – | – | – | – | – | < 9.6 | 402 | – | – | – | – | – | half-life [18]: 5.7 min; half-life [19]: > 240 min
3 | CC(=O)CC(c1ccccc1)c1c(O)c2ccccc2oc1=O (stereo not given) [WARFARIN] | – | – | – | – | – | – | – | – | – | – | – | – | – | < 9.6 | < 9.6 | – | – | – | – | – | Papp B→A at 2 h, 10 µM [20]: 20.3 ×10⁻⁶ cm/s; Papp A→B at 2 h, 10 µM [21]: 27.7 ×10⁻⁶ cm/s
4 | CCCCCOc1ccc(NC(=O)Nc2ccc(/C(C)=N/NC(=N)N)cc2)cc1 | – | 4 (≈ 10.1 µM) | 8 (≈ 20.2 µM) | – | 4 (≈ 10.1 µM) | 4 (≈ 10.1 µM) | 4 (≈ 10.1 µM) | – | 4 (≈ 10.1 µM) | 4 (≈ 10.1 µM) | 4 (≈ 10.1 µM) | 8 (≈ 20.2 µM) | 16 (≈ 40.4 µM) | – | – | 4 (≈ 10.1 µM) | 4 (≈ 10.1 µM) | Active | Active | Active | Activity [27]: Non-Toxic; MIC [28]: 4 µg/mL (≈ 10.1 µM); MIC [29]: 4 µg/mL (≈ 10.1 µM); Activity [30]: Active
5 | C/C(=N\NC(=N)N)c1ccc(NC(=O)Nc2ccc(OCCC(C)C)cc2)cc1 | <=4 hr | 2 (≈ 5.04 µM) | 4 (≈ 10.1 µM) | inactive | 4 (≈ 10.1 µM) | 4 (≈ 10.1 µM) | 4 (≈ 10.1 µM) | inactive | 4 (≈ 10.1 µM) | 4 (≈ 10.1 µM) | 4 (≈ 10.1 µM) | 4 (≈ 10.1 µM) | 4 (≈ 10.1 µM) | – | – | 2 (≈ 5.04 µM) | 2 (≈ 5.04 µM) | Active | Active | Active | Activity [31]: Non-Toxic; Activity [32]: Toxic; MIC [28]: 2 µg/mL (≈ 5.04 µM); MIC [29]: 2 µg/mL (≈ 5.04 µM); Activity [30]: Active
